Assay results from ChEMBL document CHEMBL1156417, “Transferable resistance to aminoglycosides by methylation of G1405 in 16S rRNA and to hydrophilic fluoroquinolones by QepA-mediated efflux in Escherichia coli” (2007).
In brackets after ≈: the same amount, converted by molar mass.

Each molecule was assayed on Escherichia coli (assay: microbe, parasite or virus in culture).
Assay type: functional

How did the MIC turn out when CCn1cc(C(=O)O)c(=O)c2cc(F)c(N3CCNCC3)cc21 [NORFLOXACIN] was run?
The MIC was 0.064 mg/L (≈ 0.2 µM).

These molecules were tested on Escherichia coli (assay: Antibacterial activity against Escherichia coli C600Rif by Etest).
Assay type: functional
In short: (§1)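 MIC read by Etest on Mueller-Hinton agar after 24 h incubation. Strains were grown in brain heart infusion broth or on agar at 37°C. C600Rif served as the conjugation recipient and TOP10 as the transformation recipient.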

With O=C(O)c1cn(C2CC2)c2cc(N3CCNCC3)c(F)cc2c1=O [CIPROFLOXACIN] as the molecule, how does the MIC read?
The MIC was 0.023 mg/L (≈ 0.0694 µM).

C[C@H]1COc2c(N3CCN(C)CC3)c(F)cc3c(=O)c(C(=O)O)cn1c23.C[C@H]1COc2c(N3CCN(C)CC3)c(F)cc3c(=O)c(C(=O)O)cn1c23.O [LEVOFLOXACIN] was tested. Which MIC did it give?
Its MIC is 0.032 mg/L.

For CCn1cc(C(=O)O)c(=O)c2cc(F)c(N3CCNCC3)cc21 [NORFLOXACIN], which MIC is on record?
Its MIC is 0.064 mg/L (≈ 0.2 µM).

How did the MIC turn out when CCn1cc(C(=O)O)c(=O)c2cc(F)c(N3CCN(C)CC3)cc21 [PEFLOXACIN] was run?
Its MIC is 0.094 mg/L (≈ 0.282 µM).

These molecules were tested on Escherichia coli (assay: Antibacterial activity against Escherichia coli C600Rif containing pIP1206 plasmid by Etest).
Assay type: functional
In short: as §1

How did the MIC turn out when C[C@H]1COc2c(N3CCN(C)CC3)c(F)cc3c(=O)c(C(=O)O)cn1c23.C[C@H]1COc2c(N3CCN(C)CC3)c(F)cc3c(=O)c(C(=O)O)cn1c23.O [LEVOFLOXACIN] was run?
The MIC was 0.032 mg/L.

Which MIC does the source give for CCn1cc(C(=O)O)c(=O)c2cc(F)c(N3CCNCC3)cc21 [NORFLOXACIN] here?
Its MIC is 1.5 mg/L (≈ 4.7 µM).

CCn1cc(C(=O)O)c(=O)c2cc(F)c(N3CCN(C)CC3)cc21 [PEFLOXACIN] was tested. Which MIC did it give?
The MIC was 0.094 mg/L (≈ 0.282 µM).

These molecules were tested on Escherichia coli (assay: Antibacterial activity against Escherichia coli TOP10 by Etest).
Assay type: functional
In short: as §1

For C[C@H]1COc2c(N3CCN(C)CC3)c(F)cc3c(=O)c(C(=O)O)cn1c23.C[C@H]1COc2c(N3CCN(C)CC3)c(F)cc3c(=O)c(C(=O)O)cn1c23.O [LEVOFLOXACIN], which MIC is on record?
Its MIC is 0.006 mg/L.

With CCn1cc(C(=O)O)c(=O)c2cc(F)c(N3CCNCC3)cc21 [NORFLOXACIN] as the molecule, how does the MIC read?
The MIC was 0.032 mg/L (≈ 0.1 µM).

The molecules below were run on Escherichia coli (assay: Antibacterial activity against Escherichia coli TOP10 in presence of 40 ug/ml efflux pump inhibitor 1-(1-naphthylmethyl)-piperazine by Etest).
Assay type: functional

For CCn1cc(C(=O)O)c(=O)c2cc(F)c(N3CCNCC3)cc21 [NORFLOXACIN], which MIC is on record?
The MIC was 0.016 mg/L.

Each molecule was assayed on Escherichia coli (assay: Antibacterial activity against Escherichia coli 1540 isolate by […]).
Assay type: functional
In short: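 Disk diffusion on Mueller-Hinton agar following Comité de l'Antibiogramme de la Société Française de Microbiologie standards; clinical isolate from Belgian hospital screening; strains grown in brain heart infusion broth or agar at 37°C.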

How did the MIC turn out when O=C(O)c1cn(C2CC2)c2cc(N3CCNCC3)c(F)cc2c1=O [CIPROFLOXACIN] was run?
The MIC was > 32 mg/L.

These molecules were tested on Escherichia coli (assay: Antibacterial activity against Escherichia coli TOP10 containing pIP1206 plasmid by Etest).
Assay type: functional
In short: as §1

How did the MIC turn out when O=C(O)c1cn(C2CC2)c2cc(N3CCNCC3)c(F)cc2c1=O [CIPROFLOXACIN] was run?
The MIC was 0.023 mg/L (≈ 0.0694 µM).

How did the MIC turn out when C[C@H]1COc2c(N3CCN(C)CC3)c(F)cc3c(=O)c(C(=O)O)cn1c23.C[C@H]1COc2c(N3CCN(C)CC3)c(F)cc3c(=O)c(C(=O)O)cn1c23.O [LEVOFLOXACIN] was run?
Its MIC is 0.006 mg/L.

How did the MIC turn out when CCn1cc(C(=O)O)c(=O)c2cc(F)c(N3CCNCC3)cc21 [NORFLOXACIN] was run?
The MIC was 0.38 mg/L (≈ 1.19 µM).

Which MIC does the source give for CCn1cc(C(=O)O)c(=O)c2cc(F)c(N3CCN(C)CC3)cc21 [PEFLOXACIN] here?
The MIC was 0.023 mg/L (≈ 0.069 µM).

These molecules were tested on Escherichia coli (assay: Antibacterial activity against Escherichia coli TOP10 in presence of 50 ug/ml efflux pump inhibitor phenyl-arginine-beta-naphthylamide by Etest).
Assay type: functional

For CCn1cc(C(=O)O)c(=O)c2cc(F)c(N3CCNCC3)cc21 [NORFLOXACIN], which MIC is on record?
The MIC was 0.016 mg/L.

The molecules below were run on Escherichia coli (assay: Antibacterial activity against Escherichia coli TOP10 containing pIP1206 plasmid in presence of 40 ug/ml efflux pump inhibitor 1-(1-naphthylmethyl)-piperazine by Etest).
Assay type: functional

CCn1cc(C(=O)O)c(=O)c2cc(F)c(N3CCNCC3)cc21 [NORFLOXACIN] was tested. Which MIC did it give?
The MIC was 0.016 mg/L.

These molecules were tested on Escherichia coli (assay: Antibacterial activity against Escherichia coli C600Rif containing pIP1206 plasmid in presence of 50 ug/ml efflux pump inhibitor phenyl-arginine-beta-naphthylamide by Etest).
Assay type: functional

With CCn1cc(C(=O)O)c(=O)c2cc(F)c(N3CCNCC3)cc21 [NORFLOXACIN] as the molecule, how does the MIC read?
Its MIC is 0.047 mg/L.

The molecules below were run on Escherichia coli (assay: Antibacterial activity against Escherichia coli TOP10 containing pAT851 plasmid by Etest).
Assay type: functional
In short: as §1

For CCn1cc(C(=O)O)c(=O)c2cc(F)c(N3CCNCC3)cc21 [NORFLOXACIN], which MIC is on record?
The MIC was 0.19 mg/L (≈ 0.595 µM).

These molecules were tested on Escherichia coli (assay: Antibacterial activity against Escherichia coli C600Rif in presence of 50 ug/ml efflux pump inhibitor phenyl-arginine-beta-naphthylamide by Etest).
Assay type: functional

CCn1cc(C(=O)O)c(=O)c2cc(F)c(N3CCNCC3)cc21 [NORFLOXACIN] was tested. Which MIC did it give?
Its MIC is 0.032 mg/L.

What follows are molecules tested on Escherichia coli (assay: Antibacterial activity against Escherichia coli TOP10 containing pIP1206 plasmid in presence of 50 ug/ml efflux pump inhibitor phenyl-arginine-beta-naphthylamide by Etest).
Assay type: functional

For CCn1cc(C(=O)O)c(=O)c2cc(F)c(N3CCNCC3)cc21 [NORFLOXACIN], which MIC is on record?
The MIC was 0.016 mg/L.

These molecules were tested on Escherichia coli (assay: Antibacterial activity against Escherichia coli C600Rif in presence of 40 ug/ml efflux pump inhibitor 1-(1-naphthylmethyl)-piperazine by Etest).
Assay type: functional

CCn1cc(C(=O)O)c(=O)c2cc(F)c(N3CCNCC3)cc21 [NORFLOXACIN] was tested. Which MIC did it give?
Its MIC is 0.047 mg/L.

What follows are molecules tested on Escherichia coli (assay: Antibacterial activity against Escherichia coli TOP10 containing pAT851 in presence of 50 ug/ml efflux pump inhibitor phenyl-arginine-beta-naphthylamide by Etest).
Assay type: functional

For CCn1cc(C(=O)O)c(=O)c2cc(F)c(N3CCNCC3)cc21 [NORFLOXACIN], which MIC is on record?
The MIC was 0.016 mg/L.

What follows are molecules tested on Escherichia coli (assay: Antibacterial activity against Escherichia coli TOP10 containing pAT851 in presence of 40 ug/ml efflux pump inhibitor 1-(1-naphthylmethyl)-piperazine by Etest).
Assay type: functional

Which MIC does the source give for CCn1cc(C(=O)O)c(=O)c2cc(F)c(N3CCNCC3)cc21 [NORFLOXACIN] here?
The MIC was 0.016 mg/L.
